# Hits are enriched below; roughly 5.1% of the tested compounds scored in any of these assays.
# STAT3 act-1: STAT3 signaling activation; hit rate 0.91% among 190,000; U3A cells, IL-6 STAT3-luciferase reporter, luminescence; 100% = signal with IL-6 EC80 alone; activation (% of control), % at 5.6 µM;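 active = activation above the screen-wide mean of compound activation plus 3 SD, cut at about 130% in these data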;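 note: 0% = background luminescence of wells with medium and substrate only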
#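 Test system: human U3A cells carrying STAT3-luciferase construct; control set: IL-6-only wells as 100% reference; timing: compound pre-incubation 1 h before IL-6, then 6 h stimulation at 37 °C; also added: IL-6 stimulus at 33 ng/mL final; evaluation: % activation versus median of IL-6-stimulated wells; detection: reporter luminescence signal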
# STAT1 act-1: STAT1 signaling activation | NIH 3T3 STAT1-luciferase reporter, IFN-gamma, luminescence; 100% = IFN-gamma alone, no compound | activation (% of control), % at 5.5 µM | hit rate 2.6% among 200,000 | AID 932;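 active = activation above the screen-wide mean activation plus 3 SD, cut at about 130% in these data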;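 note: raw ratio to IFN-gamma control signal so 100% means no change and 0% no light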
# APP 5'UTR act: activates APP 5'UTR luciferase reporter | SH-SY5Y APP 5'UTR luciferase reporter, luminescence; zero percent = DMSO vehicle wells | activation, % at 2 µM | hit rate 1% among 190,000;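 active = activation above a set limit, based on mean plus 3 SD of controls, cut at about 140% in these data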
# STAT3 blocker: reduces IL-6 driven STAT3 reporter signal; U3A cells, IL-6 STAT3-luciferase reporter, luminescence; host cell line lacks STAT1; inhibition, % at 5.5 µM; hit rate 0.89% among 190,000; AID 862;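 active = inhibition above the mean inhibition across all screened compounds plus 3 SD, cut at about 44% in these data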;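 note: 0% = DMSO only wells and 100% = 100 µM nifuroxazide control wells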
# STAT1 inh: reduces IFN-gamma driven STAT1 reporter signal; inhibition, % at 5.5 µM; hit rate 0.35% among 200,000; NIH 3T3 STAT1-luciferase reporter, luminescence;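 active = inhibition above a set limit, the mean inhibition across all tested compounds plus 3 SD, cut at about 34% in these data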;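 note: 0% = IFN-gamma with DMSO and 100% = IFN-gamma with 300 µM nifuroxazide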
# NF-kB expr up: raises NF-kB expression in human neuronal cells; NF-kB reporter expression; hits give high values; fold change at 12.5 µM; hit rate 1.6% among 190,000; AID 1239; in the data active = fold change above about 3.3
# STAT3 act-2: confirmation of STAT3 signaling activators | shares compounds with STAT3 act-1 | U3A STAT3-luciferase reporter, IL-6 potentiation, luminescence; U3A cells lack STAT1; 100 means same as IL-6 alone | potentiation (% of control), % at 5.7 µM | hit rate 64% among 1,200;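 active = percent activation of the STAT3 luciferase reporter above a set limit taken from the earlier primary screen, cut at about 130% in these data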;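 note: 0% = background signal of medium plus substrate and 100% = median of IL-6 with DMSO wells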
# NFkB act STAT3ct: activates NF-kappaB, counter-screen to STAT3 activators | shares compounds with STAT3 act-1 | human cells, NF-kappaB reporter activation | activation (% of control), % at 5.7 µM | hit rate 11% among 1,200; in the data active = activation above about 120%;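 note: reporter induced by TNF-alpha stimulation; 100% = median of stimulated DMSO wells and 0% = no signal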
# STAT1 act-2: activates STAT1, counter-screen to STAT3 activators; activation (% of control), % at 5.7 µM; AID 1318; hit rate 13% among 1,200; shares compounds with STAT3 act-1; NIH 3T3 STAT1-luciferase reporter, IFN-gamma, luminescence;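 active = activation above the solvent-only control well mean plus 3 SD, set per screening run, cut at about 120% in these data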;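 note: 100% = IFN-gamma with DMSO median signal so 100% means no change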
# Starred values were filed as active, the others as inactive; . = no result given.
SMILES,STAT3 act-1,STAT1 act-1,APP 5'UTR act,STAT3 blocker,STAT1 inh,NF-kB expr up,STAT3 act-2,NFkB act STAT3ct,STAT1 act-2
OCCC1CN(Cc2ccon2)CCN1Cc1ccccc1 (stereo not drawn),107.6,93.1,1.4,-4.2,5.8,1.02,.,.,.
C=CCn1c(=O)c2ccccc2n2c(SCc3nc4ccccc4s3)nnc12,144.2*,110.9,50.0,-46.6,-11.8,1.08,141.8*,122.5*,135.5*
CC(=O)c1sc2nc(-c3cccs3)cc(C(F)(F)F)c2c1N,161.8*,97.5,-0.3,-63.2,2.8,1.15,145.8*,103.1,96.4
O=C(NNc1cccc(Cl)n1)Nc1ccc(F)cc1,101.8,99.3,0.1,2.5,-2.5,1.08,.,.,.
CC1CCN(C(=O)Cn2c(=O)n(CCc3ccccc3)c(=O)c3ccccc32)CC1,140.3*,88.3,17.3,-46.7,12.6,0.4,138.4*,101.5,83.4
COc1cccc2sc(Nc3nnc(-c4ccc(F)cc4)o3)nc12,159.2*,104.0,10.1,-59.8,-4.4,0.99,147.9*,111.3,108.7
CC(C)(C)n1nc2c(c1NC(=O)c1ccc(S(=O)(=O)N3CCCC3)cc1)CSC2,152.0*,92.1,-2.6,-62.9,8.6,0.91,144.9*,108.1,95.3
O=C1NC2=C(CCc3ccccc32)C(c2ccccc2)N1 (stereo not drawn),147.7*,99.1,14.8,-49.8,0.9,1.2,101.1,100.2,97.9
Cn1c(Sc2ccc(Cl)cc2)c(C=O)c2ccccc21,169.9*,87.6,3.8,-78.3,13.8,0.76,140.0*,74.7,81.2
COc1ccc(C2c3[nH]c4ccccc4c3CCN2C(=O)c2cn3ccccc3n2)c(F)c1 (stereo not drawn),161.0*,124.7,33.9,-64.5,-29.1,1.32,159.0*,110.6,105.4
Cc1ccc(C(=O)N2CCN(S(=O)(=O)c3ccc(C)cc3)CC2)cc1,146.2*,95.6,33.1,-56.3,4.6,0.95,112.0,103.4,99.2
COC(=O)C1=C(NC(=O)c2ccc(Br)cc2)CCS1,145.7*,104.6,-7.5,-34.2,-5.8,0.95,133.2*,108.0,107.8
Cc1cc(C)c(C#N)c(SCc2nc3ccccc3[nH]2)n1,185.4*,116.9,147.6*,-87.2,-18.4,2.9,164.9*,109.8,105.1
CCC(=O)Nc1ccc(NC(=O)/C=C/c2ccc(Cl)cc2)cc1,99.2,101.2,2.7,0.4,-1.3,1.31,.,.,.
CNC(=O)CNC(=O)Nc1ccc(Cl)c(Cl)c1,102.9,104.9,5.7,7.4,-7.2,1.16,.,.,.
Oc1ccccc1/C=C/c1noc(-c2ccccc2O)n1,142.4*,119.5,113.0,-39.8,-22.8,1.08,168.9*,100.5,101.8
Cc1ccc(O)c(N=CC2=C(O)c3ccccc3C2=O)c1,149.0*,122.4,11.4,-49.0,-24.6,4.15*,137.5*,128.2*,105.0
COc1ccnc(Nc2ccc(C)c(C)c2)c1C#N,143.3*,103.0,8.4,-46.3,-3.3,1.16,105.2,95.2,97.9
CCOc1ccc(NC(=O)C(C)Oc2ccccc2C(=O)Nc2ccc(C)c(Cl)c2)cc1 (stereo not drawn),149.0*,108.7,-12.6,-61.2,-9.6,1.09,137.0*,110.8,102.5
COc1ccc(/C=N/NC(=O)C2c3ccccc3Oc3ccccc32)c(OC)c1,104.0,99.5,4.5,5.0,4.9,1.09,.,.,.
COC(=O)c1c(NC(=O)CN2CCN(C(=O)c3ccco3)CC2)c2cc(C)ccc2n1C,138.5*,103.1,7.7,-37.4,-3.4,0.61,141.1*,99.0,97.2

# Screening data: PubChem BioAssay, several laboratories
